The source of these data is ChEMBL document CHEMBL3621120, “Discovery of ((4-(5-(Cyclopropylcarbamoyl)-2-methylphenylamino)-5-methylpyrrolo[1,2-f][1,2,4]triazine-6-carbonyl)(propyl)carbamoyloxy)methyl-2-(4-(phosphonooxy)phenyl)acetate (BMS-751324), a Clinical Prodrug of p38α MAP Kinase Inhibitor” (J Med Chem, 2015).

≈ marks a conversion by molar mass, not a printed value.

A short description of series [1]: Solubility of the compound in pH 1.2 solution at room temperature. It counts as physicochemical.
Series [2] deals with T1, Alkaline phosphatase, placental type (Homo sapiens, UniProt P05187). Put plainly: Stability assessed as human placental ALP-mediated drug degradation by measuring compound remaining level in pH 7.5 tris buffer at 10 uM incubated for 0.25 hrs by LC/MS/MS method. The format is ADME. The settings on record: read-out: Stability. The essentials: (§1)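 Human placental alkaline phosphatase (1 unit/mL) incubated with compound at 10 µM in 89 mM tris buffer, pH 7.5, 37 °C; reactions in triplicate started by compound addition, sampled at 0, 15, 30, 60 min. For inhibition, HALT phosphatase inhibitor cocktail (100x dilution) added before compound. Samples quenched into EDTA, acetonitrile added, centrifuged, remaining compound measured by LC/MS/MS.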
T1 sequence (P05187 whole entry): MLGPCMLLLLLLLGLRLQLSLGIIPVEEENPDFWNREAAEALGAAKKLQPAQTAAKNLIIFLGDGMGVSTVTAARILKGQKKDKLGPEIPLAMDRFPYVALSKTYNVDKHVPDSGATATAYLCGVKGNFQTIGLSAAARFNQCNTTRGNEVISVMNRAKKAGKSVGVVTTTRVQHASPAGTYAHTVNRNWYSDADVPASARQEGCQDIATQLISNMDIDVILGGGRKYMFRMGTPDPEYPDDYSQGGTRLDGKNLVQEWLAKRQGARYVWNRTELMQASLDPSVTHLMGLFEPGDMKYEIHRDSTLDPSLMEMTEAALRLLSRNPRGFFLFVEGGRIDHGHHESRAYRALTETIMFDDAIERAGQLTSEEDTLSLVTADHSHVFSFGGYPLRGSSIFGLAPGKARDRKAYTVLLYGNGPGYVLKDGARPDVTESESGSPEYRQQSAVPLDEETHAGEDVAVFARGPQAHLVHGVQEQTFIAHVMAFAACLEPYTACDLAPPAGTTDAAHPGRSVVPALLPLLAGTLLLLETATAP

Series [3] is described as follows: Stability in pH 1.1 solution assessed as half-life at 37 degC. It counts as physicochemical.
The target of series [4] is T1, Alkaline phosphatase, placental type. The experiment in a line: Stability assessed as human placental ALP-mediated drug degradation by measuring compound remaining level in pH 7.5 tris buffer at 10 uM incubated for 0.25 hrs in presence of HALT phosphatase inhibitor cocktail by LC/MS/MS method. Particulars: pH 7.5, with HALT phosphatase inhibitor cocktail, read-out: Stability. It counts as ADME. The procedure, abridged: as §1

A short description of series [5]: Solubility of the compound in pH 6.7 solution at room temperature. It counts as physicochemical.
In series [6] the target is T1, Alkaline phosphatase, placental type. The experiment in a line: Stability assessed as human placental ALP-mediated drug degradation by measuring compound remaining level in pH 7.5 tris buffer at 10 uM incubated for 0.5 hrs in presence of HALT phosphatase inhibitor cocktail by LC/MS/MS method. It counts as ADME. Particulars: pH 7.5, with HALT phosphatase inhibitor cocktail, read-out: Stability. The procedure, abridged:
as §1

Series [7] deals with Rattus norvegicus. Put plainly: AUC in Sprague-Dawley rat assessed as plasma BMS-582949 level at 1 mg/kg, po dose equivalent to BMS-582949 after 24 hrs by LC/MS/MS method. It counts as ADME, organism-based. Also noted: time < 24 hr, dose 1 mg/kg, route oral. Particulars: in vivo.
The target of series [8] is T1, Alkaline phosphatase, placental type. The experiment in a line: Stability assessed as human placental ALP-mediated drug degradation by measuring compound remaining level in pH 7.5 tris buffer at 10 uM incubated for 0.5 hrs by LC/MS/MS method. It counts as ADME. The settings on record: read-out: Stability. The procedure, abridged:
as §1

In series [9] the test system is Cynomolgus monkey. Put plainly: Bioavailability in cynomolgus monkey assessed as plasma BMS-582949 level at 10 mg/kg, po dose equivalent to BMS-582949 after 24 hrs by LC/MS/MS method. It counts as ADME, organism-based, Macaca fascicularis. Particulars: in vivo. The procedure, abridged: (§2)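 Three overnight-fasted male cynomolgus monkeys (4.2-5.2 kg) given prodrug by oral gavage at 10 or 30 mg/kg, 5 mL/kg methocel suspension, one-week washout between doses. Femoral artery blood pre-dose and 0.25-24 h post-dose; plasma (centrifuged 4 °C) stored -20 °C and analysed by LC/MS/MS for parent.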

For series [10], the system named is Cynomolgus monkey. Put plainly: Cmax in cynomolgus monkey assessed as plasma BMS-582949 level at 30 mg/kg, po dose equivalent to BMS-582949 after 24 hrs by LC/MS/MS method. It counts as ADME, organism-based, Macaca fascicularis. Also on record: dose 30 mg/kg, route oral. Particulars: in vivo. The procedure, abridged:
as §2

Series [11] deals with Cynomolgus monkey. The experiment in a line: Bioavailability in cynomolgus monkey assessed as plasma BMS-582949 level at 30 mg/kg, po dose equivalent to BMS-582949 after 24 hrs by LC/MS/MS method. The format is ADME, organism-based, Macaca fascicularis. Particulars: in vivo. The procedure, abridged:
as §2

Series [12] has as its system Rattus norvegicus. Put plainly: Inhibition of paw swelling in Lewis rat adjuvant arthritis model assessed as reduction in hind paw volume at 1 mg/kg, po bid dose equivalent to BMS-582949 beginning on day 11 post adjuvant challenge by volume displacement plethysmometry method relative to control. The settings on record: 264 h. It counts as functional. The essentials:
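Male Lewis rats given complete Freund's adjuvant on day 1; from day 11 compounds dosed orally BID in 0.5 mL vehicle (prodrug as aqueous suspension in 0.75% Methocel, 0.1% Tween 80; parent in PEG 300). Paw volume measured 3 times per week for rest of study; paw swelling inhibition reported.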

In series [13] the test system is Rattus norvegicus. Put plainly: Bioavailability in Sprague-Dawley rat assessed as plasma BMS-582949 level at 1 mg/kg, po dose equivalent to BMS-582949 after 24 hrs by LC/MS/MS method. Particulars: in vivo. It counts as ADME, organism-based.
Series [14] has as its system Cynomolgus monkey. Put plainly: AUC in cynomolgus monkey assessed as plasma BMS-582949 level at 10 mg/kg, po dose equivalent to BMS-582949 after 24 hrs by LC/MS/MS method. The settings on record: in vivo. Also noted: time < 24 hr, dose 10 mg/kg, route oral. It counts as ADME, organism-based, Macaca fascicularis. The essentials:
as §2

Series [15] is described as follows: Stability in pH 7.4 solution assessed as half-life at 37 degC. It counts as physicochemical.

As to `CCCN(C(=O)OCOC(=O)Cc1ccc(OP(=O)(O)O)cc1)C(=O)c1cn2ncnc(Nc3cc(C(=O)NC4CC4)ccc3C)c2c1C`, the solubility in series [1] amounted to 100 µg/mL (≈ 144 µM); in [5], 3030 µg/mL (≈ 4360 µM). The remaining at 0.25 h, 10 µM in [2] amounted to 12.5%; in [4] it was 100%. Also, the half-life in [3] is 21 h; in series [15] it was 37 h. Besides, the remaining at 0.5 h, 10 µM is 94% in [6] and 11.1% in series [8]. Moreover, the figures for the area under the curve (AUC) in the series with Rattus norvegicus [7] and in the series with Cynomolgus monkey [14] were 3.1 µM·h and 24 µM·h, respectively. Besides, the F in the series with Cynomolgus monkey [9] was 51%; in the series on Cynomolgus monkey [11], 69%; in the series on Rattus norvegicus [13] it was 41%. In addition, the Cmax in the series with Cynomolgus monkey [10] stood at 29 µM. In addition, the inhibition in vivo at 1 mg/kg in the series with Rattus norvegicus [12] amounted to 39%.
